Data on one molecule can be found in ChEMBL document CHEMBL2331224 (J Med Chem, 2013).

Activity calls are given as the source filed them. The calls are words filed in the database; no cut-off is given here.

The subject of one series is Rattus norvegicus. Kind of series: Toxicity in Sprague-Dawley rat assessed as change in body weight at 30 mg/kg, po for 28 days. The class given is organism-based. Further details: dose 30 mg/kg, route oral. Particulars: in vivo, 672 h. The essentials:
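Male and female SD rats, four weeks old on arrival, two per cage. Oral 30 mg/kg/day or vehicle (1% ethanol/0.5% CMC in water, 5 mL/kg) for 28 days, body weight recorded daily. After overnight fasting and isoflurane anaesthesia, liver, brain, kidney, spleen and testis were weighed, and serum was collected (2000g, 10 min, 4 °C) for blood chemistry.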

Series [1] relates to Mus musculus. Kind of series: Antidiabetic activity in KKAy mouse assessed as reduction in blood glucose level on day 4 to 12 at 10 mg/kg/day, po for 14 days. The class given is functional, organism-based. The essentials: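 Male KK-A^y mice, housed singly after 6 weeks' acclimation and grouped by blood glucose. Oral 10 mg/kg/day or vehicle (1% ethanol/0.5% CMC in water, 10 mL/kg) for 14 days. Body weight, food and water intake were followed. Fed blood glucose was taken from the tail vein by the glucose oxidase method. n = 4−5, ANOVA.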

Series [2] deals with T1, Retinoic acid receptor alpha (Homo sapiens) (UniProt P10276).
T1 sequence (whole entry): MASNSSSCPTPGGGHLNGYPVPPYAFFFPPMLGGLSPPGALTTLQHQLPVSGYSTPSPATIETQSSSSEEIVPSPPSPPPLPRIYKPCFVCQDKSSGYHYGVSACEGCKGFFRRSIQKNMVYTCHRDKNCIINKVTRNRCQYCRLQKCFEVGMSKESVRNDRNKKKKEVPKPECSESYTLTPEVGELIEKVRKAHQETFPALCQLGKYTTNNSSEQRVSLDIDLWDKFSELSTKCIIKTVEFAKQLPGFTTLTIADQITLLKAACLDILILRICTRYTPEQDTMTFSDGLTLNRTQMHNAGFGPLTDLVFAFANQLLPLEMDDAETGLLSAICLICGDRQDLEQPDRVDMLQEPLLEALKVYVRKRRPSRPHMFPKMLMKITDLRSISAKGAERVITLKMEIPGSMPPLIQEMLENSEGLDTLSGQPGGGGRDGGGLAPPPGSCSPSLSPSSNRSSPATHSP
Kind of series: Transactivation of RARalpha (unknown origin) by luciferase reporter gene assay relative to Am80.

Series [3] deals with T2, Retinoic acid receptor RXR-alpha (Homo sapiens) (UniProt P19793).
T2 sequence (whole entry): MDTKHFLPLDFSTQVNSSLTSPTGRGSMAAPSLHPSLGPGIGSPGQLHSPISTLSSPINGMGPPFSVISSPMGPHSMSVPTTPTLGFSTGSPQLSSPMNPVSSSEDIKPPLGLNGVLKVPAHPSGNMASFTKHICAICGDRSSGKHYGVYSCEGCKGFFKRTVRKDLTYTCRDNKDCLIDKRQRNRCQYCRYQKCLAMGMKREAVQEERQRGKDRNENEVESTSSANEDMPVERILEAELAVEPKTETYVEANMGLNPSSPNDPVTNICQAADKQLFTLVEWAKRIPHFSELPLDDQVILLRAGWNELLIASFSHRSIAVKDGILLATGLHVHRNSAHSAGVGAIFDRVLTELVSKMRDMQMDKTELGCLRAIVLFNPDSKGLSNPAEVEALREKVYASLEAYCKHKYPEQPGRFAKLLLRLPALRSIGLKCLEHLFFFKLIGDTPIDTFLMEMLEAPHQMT
Kind of series: Transactivation of RXRalpha (unknown origin) expressed in COS1 cells at 10 uM after 18 hrs by luciferase reporter gene assay relative to bexarotene. The note with it: COS-1. Format: cell-based. The essentials: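 COS-1 cells in DMEM with 10% FBS at 37 °C, 5% CO2, transfected with RXRα, an RXR-response-element luciferase reporter and a SEAP background vector. Cells were seeded at about 2.0 × 10⁴ per well with compound (DMSO below 1%) for 18 h. Luciferase was normalized to SEAP and expressed relative to 1 μM reference RXR full agonist as 100%. EC50 came from full dose-response curves. Triplicates, at least three experiments.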

Series [4] deals with RXR alpha/PPAR gamma (Homo sapiens) (UniProt P37231+P19793). Kind of series: Transactivation of PPARgamma/RXRalpha (unknown origin) by luciferase reporter gene assay relative to TIPP703. Format: protein-complex assay. The procedure, abridged: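 Heterodimer reporter in COS-1 cells co-transfected with RXRα (0.5 μg), partner receptor (LXRα for line 2, PPARγ for line 3; 0.5 μg), partner response element-luciferase (4.0 μg), and SEAP. Compound (DMSO below 1%) with ~2.0 × 10⁴ cells/well, 18 h, 37 °C; luciferase normalized to SEAP; triplicate, three runs.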

The subject of series [5] is Mus musculus. The series can be described thus: Toxicity against KKAy mouse assessed as total cholesterol level at 10 mg/kg/day, po for 14 days (reference value: 153.2 +/- 11.1 mg/dL). The class given is organism-based. Further details: route oral. Particulars: in vivo, 336 h.
Series [6] addresses T3, Retinoic acid receptor RXR-alpha (Mus musculus) (UniProt P28700).
T3 sequence (whole entry): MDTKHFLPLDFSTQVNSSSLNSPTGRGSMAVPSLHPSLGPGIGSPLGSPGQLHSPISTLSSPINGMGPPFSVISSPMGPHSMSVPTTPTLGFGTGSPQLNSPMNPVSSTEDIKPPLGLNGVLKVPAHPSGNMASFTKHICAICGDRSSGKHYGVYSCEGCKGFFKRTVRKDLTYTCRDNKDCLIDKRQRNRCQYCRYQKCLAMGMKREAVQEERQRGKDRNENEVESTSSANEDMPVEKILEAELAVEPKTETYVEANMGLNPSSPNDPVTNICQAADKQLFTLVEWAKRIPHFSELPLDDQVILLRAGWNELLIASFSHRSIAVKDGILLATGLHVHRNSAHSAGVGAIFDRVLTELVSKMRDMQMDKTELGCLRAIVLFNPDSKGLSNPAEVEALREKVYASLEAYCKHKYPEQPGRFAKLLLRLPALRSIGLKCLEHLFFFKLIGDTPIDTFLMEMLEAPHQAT
The series can be described thus: Partial agonist activity at mouse RXRalpha expressed in COS1 cells by luciferase reporter gene assay relative to bexarotene. The class given is cell-based. The note with it: COS-1. (A reporter such as luciferase makes a cellular process visible.)

The test system of series [7] is Mus musculus. The series can be described thus: Toxicity against KKAy mouse assessed as plasma gammaGTP level at 10 mg/kg/day, po for 14 days (reference value: 5.8 +/- 0.6 IU). The class given is organism-based. Particulars: in vivo, 336 h. Further details: route oral.
Series [8] deals with Mus musculus. The series can be described thus: Toxicity in ICR mouse assessed as increase in blood total cholesterol level at 30 mg/kg/day, po for 7 days. Further details: route oral. Format: organism-based. The note with it: in vivo, 168 h. The essentials:
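Male ICR mice, 6−7 weeks old, four per cage, grouped by body weight. Oral 30 mg/kg or vehicle (1% ethanol/0.5% CMC in water, 10 mL/kg) once daily for 7 days, body weight recorded daily. After overnight fasting, mice were weighed under ether, and liver was removed and weighed. Serum was analysed on a dry-chemistry analyser for TG, TCHO, ALP, CRE, BUN and other markers. n = 7−23, ANOVA.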

Consider `Cc1cc2c(cc1-n1c(C(F)(F)F)nc3cc(C(=O)O)ccc31)C(C)(C)CCC2(C)C`, for which the Activity result in the series on Rattus norvegicus was “Non-toxic”; in the series with Mus musculus [5], 155.3 mg/dL; in the series on Mus musculus [7] it was 6.3 IU; with Mus musculus [8] it was “Non-toxic”. In addition, the result (in the series with Mus musculus [1]; in series [2]; in series [4]; in series [6]) was Active. The molecule also gave an Efficacy in series [3] of 71%.
